In experiment [1] the target is Bromodomain-containing protein 4 (Homo sapiens, UniProt O60885). Description: Inhibition of GST-tagged BRD4 bromodomain (unknown origin) using biotinylated histone H4KAc peptide (1 to 21 residues) as substrate by HTRF assay.
The subject of experiment [2] is SW-620. Description: Antiproliferative activity against human SW620 cells assessed as reduction in cell viability measured after 24 to 48 hrs by MTT assay. Format: functional, cell-based. (Formazan colour is commonly taken as a measure of viable cells.)
In experiment [3] the target is T1, Protein deacetylase HDAC6 (Homo sapiens, UniProt Q9UBN7).
T1 sequence (Q9UBN7 whole entry): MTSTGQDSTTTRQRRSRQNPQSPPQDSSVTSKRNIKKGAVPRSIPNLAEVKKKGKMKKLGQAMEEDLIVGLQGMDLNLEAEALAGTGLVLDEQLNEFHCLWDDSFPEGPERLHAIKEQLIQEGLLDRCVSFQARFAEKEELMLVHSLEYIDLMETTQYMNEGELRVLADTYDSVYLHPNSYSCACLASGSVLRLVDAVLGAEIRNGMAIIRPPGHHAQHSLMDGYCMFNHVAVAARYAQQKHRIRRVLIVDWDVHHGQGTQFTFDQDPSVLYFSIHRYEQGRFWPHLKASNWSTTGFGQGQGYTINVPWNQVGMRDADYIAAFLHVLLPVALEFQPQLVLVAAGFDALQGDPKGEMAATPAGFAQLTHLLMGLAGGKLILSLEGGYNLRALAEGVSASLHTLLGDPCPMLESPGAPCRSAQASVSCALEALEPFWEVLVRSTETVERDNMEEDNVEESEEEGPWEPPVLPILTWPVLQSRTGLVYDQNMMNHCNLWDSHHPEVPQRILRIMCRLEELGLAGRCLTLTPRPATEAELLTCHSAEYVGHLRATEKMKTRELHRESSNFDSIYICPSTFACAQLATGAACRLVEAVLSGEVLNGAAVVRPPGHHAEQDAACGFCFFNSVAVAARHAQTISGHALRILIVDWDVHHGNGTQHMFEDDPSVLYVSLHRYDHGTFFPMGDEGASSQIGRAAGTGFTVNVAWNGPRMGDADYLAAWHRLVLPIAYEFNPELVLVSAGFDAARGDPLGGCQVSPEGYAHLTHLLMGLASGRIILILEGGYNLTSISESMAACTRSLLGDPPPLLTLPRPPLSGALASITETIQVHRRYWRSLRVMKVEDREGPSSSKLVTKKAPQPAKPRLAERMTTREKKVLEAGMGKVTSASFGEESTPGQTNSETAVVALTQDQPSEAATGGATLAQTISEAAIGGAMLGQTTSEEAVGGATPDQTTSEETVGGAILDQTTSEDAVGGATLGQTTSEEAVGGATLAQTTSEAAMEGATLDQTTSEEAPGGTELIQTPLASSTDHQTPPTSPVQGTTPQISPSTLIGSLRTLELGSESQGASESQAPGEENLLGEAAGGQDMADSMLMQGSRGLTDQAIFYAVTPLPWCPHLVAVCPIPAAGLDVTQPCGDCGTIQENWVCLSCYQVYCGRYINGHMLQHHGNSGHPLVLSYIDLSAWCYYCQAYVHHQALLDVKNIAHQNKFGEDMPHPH
Description: Inhibition of HDAC6 (unknown origin) using biotinylated histone H3 KAc peptide (1 to 21 residues) as substrate by HTRF assay. In general terms: Time-resolved FRET reads energy transfer from a long-lived donor to a nearby acceptor.

The test system of experiment [4] is DLD-1. In words: Antiproliferative activity against human DLD1 cells assessed as reduction in cell viability measured after 24 to 48 hrs by MTT assay. The experiment is classed as functional, cell-based.
In experiment [5] the test system is HCT-116. In words: Antiproliferative activity against human HCT116 cells assessed as reduction in cell viability measured after 24 to 48 hrs by MTT assay. The experiment is classed as functional, cell-based.
Experiment [6] has as its target T2, Histone deacetylase 7 (Homo sapiens, UniProt Q8WUI4).
T2 sequence (Q8WUI4 whole entry): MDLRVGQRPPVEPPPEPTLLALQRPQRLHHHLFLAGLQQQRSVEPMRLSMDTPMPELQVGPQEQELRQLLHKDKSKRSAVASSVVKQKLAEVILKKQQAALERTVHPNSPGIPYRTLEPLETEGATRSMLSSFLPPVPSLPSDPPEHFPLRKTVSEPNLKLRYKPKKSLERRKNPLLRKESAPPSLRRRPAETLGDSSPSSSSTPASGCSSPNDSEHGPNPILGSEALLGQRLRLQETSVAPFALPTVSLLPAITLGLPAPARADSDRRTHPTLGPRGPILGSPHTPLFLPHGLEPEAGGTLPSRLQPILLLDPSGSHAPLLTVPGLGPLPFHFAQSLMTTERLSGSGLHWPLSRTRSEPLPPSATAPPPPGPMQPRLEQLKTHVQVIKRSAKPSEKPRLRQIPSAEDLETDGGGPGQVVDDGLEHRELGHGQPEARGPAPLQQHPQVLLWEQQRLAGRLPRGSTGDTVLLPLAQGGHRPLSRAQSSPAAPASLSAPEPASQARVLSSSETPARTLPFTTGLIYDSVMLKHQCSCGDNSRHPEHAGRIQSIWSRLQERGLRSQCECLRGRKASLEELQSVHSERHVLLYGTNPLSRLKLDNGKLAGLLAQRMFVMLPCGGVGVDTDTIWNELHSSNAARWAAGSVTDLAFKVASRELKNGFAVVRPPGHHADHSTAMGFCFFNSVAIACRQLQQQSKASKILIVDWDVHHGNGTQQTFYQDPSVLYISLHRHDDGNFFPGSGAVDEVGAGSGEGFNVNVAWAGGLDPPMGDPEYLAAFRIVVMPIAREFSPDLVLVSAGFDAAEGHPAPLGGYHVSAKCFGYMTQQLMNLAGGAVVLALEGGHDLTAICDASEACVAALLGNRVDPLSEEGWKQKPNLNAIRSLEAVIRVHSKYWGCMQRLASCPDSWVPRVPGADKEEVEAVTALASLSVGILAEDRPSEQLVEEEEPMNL
In words: Inhibition of HDAC7 (unknown origin) using biotinylated histone H3 KAc peptide (1 to 21 residues) as substrate by HTRF assay.

Experiment [7] has as its target Histone deacetylase 2 (Homo sapiens, UniProt Q92769).
The test system of experiment [8] is Mus musculus. Description: Increase in LIFR expression in tumor tissue of BALB/cAnNCrl mouse xenografted with human HCT116 cells at 30 mg/kg, po administered on day 1 to day 19 measured on day 19 by immunohistochemical analysis. The experiment is classed as functional, organism-based. A digest of the protocol:
(§1)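 HCT-116 xenograft mice were dosed orally at 15 or 30 mg/kg, or 30 mg/kg for reference agents, for 19 days, with vehicle or saline controls. Tumor sections were stained for Ki-67, c-Myc, Ac-H3, BRD4, LC3-II, LIFR and p-STAT3 by immunohistochemistry, and TUNEL staining was used as the apoptosis marker.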
A general note: Xenograft models place foreign cells or tissue in a host animal.

For experiment [9], the system named is HCT-116. In words: Effect on histone H3 expression level in human HCT116 cells measured after 24 hrs by Western blot analysis. Format: functional, cell-based.
Experiment [10] concerns Mus musculus. In words: Increase in phosphorylated STAT3 expression in tumor tissue of BALB/cAnNCrl mouse xenografted with human HCT116 cells at 30 mg/kg, po administered on day 1 to day 19 measured on day 19 by immunohistochemical analysis. Format: functional, organism-based. The method in brief:
as §1

Active and inactive are the calls of the source. The calls are words filed in the database; no cut-off is given here.

Chain of Histone deacetylase 2 (Q92769 whole entry): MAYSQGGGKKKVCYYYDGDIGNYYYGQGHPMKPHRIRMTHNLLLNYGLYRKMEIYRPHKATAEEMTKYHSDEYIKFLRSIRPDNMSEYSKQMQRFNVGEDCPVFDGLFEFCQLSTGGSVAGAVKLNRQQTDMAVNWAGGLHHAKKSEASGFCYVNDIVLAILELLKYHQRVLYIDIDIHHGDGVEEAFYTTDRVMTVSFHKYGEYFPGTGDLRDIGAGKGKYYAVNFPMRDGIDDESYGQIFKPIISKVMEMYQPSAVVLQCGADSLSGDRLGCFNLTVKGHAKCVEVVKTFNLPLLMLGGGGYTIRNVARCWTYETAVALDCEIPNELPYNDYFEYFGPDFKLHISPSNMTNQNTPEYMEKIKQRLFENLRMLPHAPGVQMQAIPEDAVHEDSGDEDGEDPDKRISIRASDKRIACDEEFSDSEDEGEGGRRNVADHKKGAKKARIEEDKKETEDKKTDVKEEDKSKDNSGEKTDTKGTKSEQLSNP

In general, IC50 refers to the concentration that inhibits the measured activity by half. In the case of `Cc1cc(-c2nc3sc4c(c3c(=O)[nH]2)CCN(C)C4)cc(C)c1OCc1cccc(C(=O)NO)c1`, the IC50 in experiment [1] was 1.93 µM; in [2], 7.83 µM; in experiment [3] it was 0.78 µM; in [4], 9.16 µM; in [5], 5.49 µM; in experiment [6], more than 10 µM. The molecule also came in with an IC50 in experiment [7] of 0.251 µM.

`O=C(CCCCCCC(=O)Nc1ccccc1)NO`: the outcome in [8] and in experiment [10] was Active. In addition, in experiment [9], the outcome was inactive.

`Cc1cc(-c2nc3sc4c(c3c(=O)[nH]2)CCN(C)C4)cc(C)c1OCc1ccc(C(=O)NO)cc1`: the IC50 is 1.77 µM in experiment [1]; 3.87 µM in [2]; 0.188 µM in experiment [3]; 6.24 µM in experiment [4]; 1.07 µM in [5]; more than 10 µM in experiment [6]. This molecule also returned an IC50 in experiment [7] of 0.105 µM.

Take `Cc1noc(C)c1-c1nc2sc3c(c2c(=O)[nH]1)CCN(CCCCCC(=O)Nc1ccccc1N)C3`: the IC50 is more than 10 µM in [1]; 11.1 µM in experiment [2]; 0.196 µM in experiment [3]; 14.8 µM in experiment [4]; 15.2 µM in experiment [5]; more than 10 µM in experiment [6]. Further, the midpoint of inhibition in experiment [7], the IC50, lay at 0.112 µM.

For the molecule `Cc1cc(-c2nc3sc4c(c3c(=O)[nH]2)CCN(C)C4)cc(C)c1OCc1cccc(C(=O)Nc2ccccc2N)c1`, the IC50 in experiment [1] is 3.48 µM; in [2] it was more than 10 µM; in experiment [3], more than 10 µM; in experiment [4], more than 10 µM; in [5] it was 4.53 µM; in experiment [6] it was more than 10 µM. This molecule showed an IC50 in experiment [7] of 0.86 µM.

For the molecule `Cc1cc(-c2nc3sc4c(c3c(=O)[nH]2)CCN(C)C4)cc(C)c1OCc1ccc(C(=O)Nc2ccccc2N)cc1`, the IC50 was 2.55 µM in experiment [1]; 5.49 µM in experiment [2]; more than 10 µM in experiment [3]; more than 10 µM in [4]; 4.32 µM in experiment [5]; more than 10 µM in [6]. This molecule yielded an IC50 in experiment [7] of 0.14 µM.

As for `Cc1cc(-c2nc3sc4c(c3c(=O)[nH]2)CCN(C)C4)cc(C)c1OCCOCc1ccc(/C=C/C(=O)NO)cc1`, the IC50 is 0.98 µM in [1]; 3.85 µM in experiment [2]; 0.159 µM in experiment [3]; 3.04 µM in experiment [4]; 0.69 µM in [5]; more than 10 µM in [6]. The IC50 in experiment [7] was determined as 0.085 µM.

Regarding `Cc1noc(C)c1-c1nc2sc3c(c2c(=O)[nH]1)CCN(CC(=O)Nc1ccccc1N)C3`, the IC50 in experiment [1] was more than 10 µM; in [2], 15.2 µM; in experiment [3], 0.391 µM; in experiment [4], 15.2 µM; in experiment [5], 28.3 µM; in [6], more than 10 µM. The IC50 in [7] stood at 0.352 µM.

For `Cc1cc(-c2nc3sc4c(c3c(=O)[nH]2)CCN(C)C4)cc(C)c1OCCCCCC(=O)Nc1ccccc1N`, the IC50 in [1] was 2.19 µM; in [2], 9.87 µM; in experiment [3] it was more than 10 µM; in experiment [4], more than 10 µM; in [5] it was 6.93 µM; in experiment [6], more than 10 µM. Further, the IC50 in experiment [7] is 0.17 µM.

As for `Cc1cc(-c2nc3sc4c(c3c(=O)[nH]2)CCN(C)C4)cc(C)c1OCc1ccc(/C=C/C(=O)NO)cc1`, the IC50 in [1] is 1.19 µM; in experiment [2], 2.34 µM; in experiment [3] it was 0.202 µM; in experiment [4], 3.67 µM; in experiment [5] it was 0.92 µM; in experiment [6] it was more than 10 µM. This molecule also gave an IC50 in [7] of 0.097 µM.

For `Cc1noc(C)c1-c1nc2sc3c(c2c(=O)[nH]1)CCN(CCCC(=O)NO)C3`, the IC50 in [1] is more than 10 µM; in experiment [2] it was 9.86 µM; in [3], 0.464 µM; in experiment [4], 19.6 µM; in experiment [5], 18 µM; in experiment [6], more than 10 µM. Moreover, in experiment [7], the half-maximal inhibitory concentration (IC50) worked out at 0.282 µM.

Take `Cc1cc(-c2nc3sc4c(c3c(=O)[nH]2)CCN(C)C4)cc(C)c1OCCCC(=O)NO`: the IC50 in [1] is 1.17 µM; in [2] it was 3.83 µM; in [3] it was 0.25 µM; in experiment [4], 9.72 µM; in experiment [5], 2.08 µM; in experiment [6], more than 10 µM. In [7], the IC50 stood at 0.16 µM.

Regarding `Cc1noc(C)c1-c1nc2sc3c(c2c(=O)[nH]1)CCN(CC(=O)NO)C3`, the IC50 in experiment [1] was more than 10 µM; in experiment [2] it was 19.6 µM; in experiment [3], 0.455 µM; in [4], 22.6 µM; in experiment [5], 22.8 µM; in experiment [6], more than 10 µM. The molecule further returned an IC50 in experiment [7] of 0.489 µM.

As to `Cc1noc(C)c1-c1nc2sc3c(c2c(=O)[nH]1)CCN(CCCCCC(=O)NO)C3`, the IC50 is more than 10 µM in experiment [1]; 8.47 µM in [2]; 0.156 µM in experiment [3]; 16.8 µM in [4]; 15.3 µM in [5]; more than 10 µM in experiment [6]. Also, in experiment [7], the IC50 was 0.135 µM.

With `Cc1cc(-c2nc3sc4c(c3c(=O)[nH]2)CCN(CCCCCC(=O)NO)C4)cc(C)c1O`, the half-inhibitory concentration (IC50) is more than 10 µM in experiment [1]; 15.8 µM in experiment [2]; 0.129 µM in experiment [3]; more than 10 µM in experiment [4]; more than 10 µM in [5]; more than 10 µM in experiment [6]. In addition, in experiment [7], inhibition was half-maximal at 0.136 µM (IC50).

For the origin of these results see ChEMBL document CHEMBL4342471, “Discovery of Thieno[2,3-d]pyrimidine-Based Hydroxamic Acid Derivatives as Bromodomain-Containing Protein 4/Histone Deacetylase Dual Inhibitors Induce Autophagic Cell Death in Colorectal Carcinoma Cells” (J Med Chem, 2020).
